The results in this text go back to ChEMBL document CHEMBL1123272, “Comparison of (-)-eseroline with (+)-eseroline and dihydroseco analogues in antinociceptive assays: confirmation of rubreserine structure by X-ray analysis” (1986).

Test [1] has as its system Mus musculus. The experiment in a line: Compound was tested in vivo for narcotic antagonist activity (dose in sc, mg/kg) in mice using tail flick antagonism assay; I =inactive at 1, 10, 30 mg/kg. The test is classed as functional, organism-based. Further details: dose 30 mg/kg. Summed up: (§1)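 Mouse tail-flick antagonism assay against morphine, with the test compound given subcutaneously and doses in mg/kg. It was run by an outside laboratory (Medical College of Virginia).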

Test [2] deals with Mus musculus. The experiment in a line: Compound was tested in vivo for narcotic agonist activity (dose in sc, mg/kg) in mice using phenylquinone assay. The test is classed as functional.
The test system of test [3] is Mus musculus. The experiment in a line: Compound was tested in vivo for narcotic agonist activity (dose in sc, mg/kg) in mice using hot plate assay. Format: functional. Summed up: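 Mouse hot-plate test for narcotic agonist activity with subcutaneous dosing. Values are in mg/kg with 95% confidence limits.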
Background: Thermal pain tests record how soon the animal reacts.

Test [4] has as its system Mus musculus. The experiment in a line: Compound was tested in vivo for narcotic agonist activity (dose in sc, mg/kg) in mice using tail flick assay. The test is classed as functional.
Test [5] has as its system Mus musculus. Kind of test: Compound was tested in vivo for narcotic agonist activity (dose in sc, mg/kg) in mice using tail flick assay; I = Inactive at 1,10, 30 mg/kg. Format: functional, organism-based. The arrangement: dose 30 mg/kg.
In test [6] the test system is Mus musculus. The experiment in a line: Compound was tested in vivo for narcotic agonist activity (dose in sc, mg/kg) in mice using hot plate assay; I = Inactive at 1,10, 30 mg/kg. The test is classed as functional, organism-based. The arrangement: dose 30 mg/kg.
The test system of test [7] is Mus musculus. Kind of test: Compound was tested in vivo for narcotic agonist activity (dose in sc, mg/kg) in mice using phenylquinone assay. The test is classed as functional.
In test [8] the test system is Mus musculus. The experiment in a line: Compound was tested in vivo for narcotic antagonist activity (dose in sc, mg/kg) in mice using tail flick antagonism assay; I = Inactive at 1,10, 30 mg/kg. The arrangement: dose 30 mg/kg. The test is classed as functional, organism-based. Summed up:
as §1

The subject of test [9] is Mus musculus. The experiment in a line: Compound was tested in vivo for narcotic agonist activity (dose in sc, mg/kg) in mice using tail flick assay. The test is classed as functional.
Test [10] deals with Mus musculus. The experiment in a line: Compound was tested in vivo for narcotic antagonist activity (dose in sc, mg/kg) in mice using tail flick antagonism assay. Format: functional. Summed up:
as §1

The subject of test [11] is Mus musculus. Kind of test: Compound was tested in vivo for narcotic agonist activity (dose in sc, mg/kg) in mice using phenylquinone assay; I = Inactive at 1,10, 30 mg/kg. The test is classed as functional, organism-based. Further details: dose 30 mg/kg.

Activity calls are given as the source filed them. No cut-off for these calls is given here.

On to `CN1CC[C@]23c4c5ccc(O)c4O[C@H]2[C@@H](O)C=C[C@H]3[C@H]1C5` [MORPHINE], for which, in the test on Mus musculus [1], the outcome was inactive. The Activity amounted to 0.23 in the test on Mus musculus [2], 1.3 in the test on Mus musculus [3] and 5.8 in the test on Mus musculus [4].
As to `CN1CC[C@]2(C)c3cc(O)ccc3N(C)[C@H]12`, the result with Mus musculus [5], in the test on Mus musculus [6] and in the test on Mus musculus [8] was inactive. Moreover, the Activity in the test on Mus musculus [7] amounted to 2.3.
For the molecule `CN1CC[C@@]2(C)c3cc(O)ccc3N(C)[C@@H]12`, the Activity in the test with Mus musculus [3] worked out at 1.6; in the test with Mus musculus [7], 0.7; in the test with Mus musculus [9], 2.3. Besides, the outcome in the test on Mus musculus [8] was inactive.
For the molecule `CN1c2ccc(O)cc2[C@]2(C)CCN[C@H]12`, in the test on Mus musculus [6], the outcome was inactive.
As to `C=CCN1CC[C@]23c4c5ccc(O)c4O[C@H]2C(=O)CC[C@@]3(O)[C@H]1C5` [NALOXONE], the Activity with Mus musculus [10] came out at 0.03. The result with Mus musculus [5], with Mus musculus [6] and with Mus musculus [11] was inactive.
